Experimental data from different studies.
Compare with care: the assays were run in different laboratories.
CDK1 with cyclin B: Cyclin-dependent kinase 1, with cyclin B (CDK1, Homo sapiens, UniProt P06493)
CDK1: Cyclin-dependent kinase 1 (CDK1, Homo sapiens, UniProt P06493)
CDK1 with cyclin A: Cyclin-dependent kinase 1, with cyclin A (CDK1, Homo sapiens, UniProt P06493)
CDK1 with cyclin B1: Cyclin-dependent kinase 1, with cyclin B1 (CDK1, Homo sapiens, UniProt P06493)

CCCOc1ccc(OC)c(F)c1C(=O)c1ccc(C(=O)N[C@@H]2CNC[C@H]2NC(=O)c2ccc3[nH]ncc3c2)cc1  remaining activity (CDK1 with cyclin B; enzyme activity; inhibitor; 10 µM): 102%
CSc1nc(C)c(-c2ccnc(Nc3ccc(N4CCOCC4)cc3)c2)[nH]1  inhibition (CDK1; enzyme activity; inhibitor; 10 µM): 62%
O=C(Nc1cnn(-c2csc(C(=O)NC3COC3)c2)c1)Nc1c(F)cccc1Cl  remaining activity (Cyclin-dependent kinase 1, with cyclin E (CDK1, Homo sapiens, UniProt P06493); enzyme activity; inhibitor; 5 µM): 98.4%
CC(C)n1cnc2c(Nc3cccc(Cl)c3)nc(NCCO)nc21  remaining signal (CDK1 with cyclin B; cell-free assay; 0.5 µM): 46.6%
Cc1ccc(C(=O)NCc2ccsc2)cc1C#Cc1cn(C(C)C)c2ncnc(N)c12  activity vs control (CDK1 with cyclin B; enzyme activity; inhibitor; 1 µM): 100%
Cc1ccc(Nc2nccc(N(C)c3ccc4c(C)n(C)nc4c3)n2)cc1S(N)(=O)=O  inhibition (CDK1 with cyclin B; enzyme activity; inhibitor; 10 µM): 29%
Nc1nc(Nc2ccc(S(N)(=O)=O)cc2)nn1C(=O)c1c(F)cccc1F  remaining signal (CDK1 with cyclin A; cell-free assay; 0.5 µM): 10.3%
CNCc1ccc(-c2cc(-c3nc(-c4ccc(S(=O)(=O)C(C)C)cc4)cnc3N)on2)cc1  inhibition (CDK1 with cyclin B; enzyme activity; inhibitor; 0.4 µM): 0%
O=C1NC(=O)c2c1c1c3ccccc3[nH]c1n1cncc21  remaining signal (CDK1 with cyclin A; cell-free assay; 0.5 µM): 94.8%
CNC(=O)c1cc(Oc2ccc(NC(=O)Nc3ccc(Cl)c(C(F)(F)F)c3)cc2)ccn1  inhibition (CDK1 with cyclin B; enzyme activity; inhibitor; 10 µM): 10%
CC/C(=N\NC(=O)NCc1cccc(O)c1)c1ccc(O)c(C)c1O  inhibition (CDK1 with cyclin B1; enzyme activity; inhibitor; 0.1 µM): -14.8%
O=Nc1c(-c2c(O)[nH]c3ccccc23)[nH]c2ccccc12  remaining signal (CDK1 with cyclin A; cell-free assay; 0.5 µM): 88.4%
CC(C)(C)c1nc2c(s1)c1nc(N)ncc1c1ccc(NS(=O)(=O)c3c(F)cccc3F)c(F)c12  remaining activity (CDK1 with cyclin B1; enzyme activity; inhibitor; radiometric; 1 µM): 89%
CCN(CC)c1ccc(C2=NNC(=O)CC2C)cc1[N+](=O)[O-] (centres unmarked)  remaining activity (CDK1 with cyclin B; enzyme activity; inhibitor; 10 µM): 111%
Cc1ccc(-n2nc(C(C)(C)C)cc2NC(=O)Nc2ccc(OCCN3CCOCC3)c3ccccc23)cc1  inhibition (CDK1 with cyclin B; enzyme activity; inhibitor; 10 µM): -6%
Cc1cc(NC(=O)c2cccc3cc(-c4cccc5[nH]nc(N)c45)ccc23)ccc1F  activity vs control (CDK1 with cyclin B; enzyme activity; inhibitor; 0.1 µM): 95%
O=C1Nc2ccc(Cl)cc2C1=Cc1cc(Cl)c(O)c(Cl)c1  remaining signal (CDK1 with cyclin A; cell-free assay; 0.5 µM): 91.9%
Cc1cnc(NC2CCOCC2)nc1-n1cnc(C(=O)NC(CN)c2cc(F)cc(Cl)c2)c1 (centres unmarked)  remaining activity (CDK1 with cyclin B; enzyme activity; inhibitor; radiometric; 1 µM): 20%
O=C(Nc1cnn(-c2csc(C(=O)NC3COC3)c2)c1)Nc1ccccc1Cl  remaining activity (CDK1 with cyclin B; enzyme activity; inhibitor; 5 µM): 92.6%
CC(C)[C@H](CO)Nc1nc(Nc2cccc(Cl)c2)c2ncn(C(C)C)c2n1  remaining signal (CDK1 with cyclin B; cell-free assay; 0.5 µM): 34.9%
CC(C)(C)c1nc(-c2cccc(NS(=O)(=O)c3c(F)cccc3F)c2F)c(-c2ccnc(N)n2)s1  remaining activity (Cyclin-dependent kinase 1, with cyclin A2 (CDK1, Homo sapiens, UniProt P06493); enzyme activity; inhibitor; radiometric; 1 µM): 84%
O=C1NC(=O)c2cc(Nc3ccc(F)cc3)c(Nc3ccc(F)cc3)cc21  remaining signal (CDK1 with cyclin B; cell-free assay; 0.5 µM): 103%
Cc1sc(C(=O)NC2COC2)cc1-n1cc(NC(=O)Nc2c(F)cccc2Cl)cn1  remaining activity (CDK1 with cyclin B; enzyme activity; inhibitor; 10 µM): 92.7%
COc1cc(Cl)c(C(=O)N[C@@H](CN[C@H]2CC[C@@H](N)CC2)Cc2ccc(C#N)cc2)cc1-c1ccc(CN[C@H](C)c2ccc(C)cc2)o1  remaining activity (CDK1 with cyclin B; enzyme activity; inhibitor; 1 µM): 95%
CCCCNc1ncc2c(-c3ccc(F)cc3)nn(C[C@H]3CC[C@H](N)CC3)c2n1  inhibition (CDK1; target engagement in cells; inhibitor; chemoproteomics; 20 mM): 4.2%
CC(C)(O)[C@H]1CC[C@H](Nc2ccc3ncc(-c4cccc(C(F)(F)F)c4)n3n2)CC1  remaining activity (CDK1 with cyclin B; enzyme activity; inhibitor; 1 µM): 66.9%
CCN(CC)CCNC(=O)c1c(C)[nH]c(/C=C2\C(=O)Nc3ccc(F)cc32)c1C  inhibition (CDK1 with cyclin B; enzyme activity; inhibitor; 10 µM): 10%
N#CCCc1ccc2c(c1)-c1[nH]c3ccc([N+](=O)[O-])cc3c1CC(=O)N2  remaining signal (CDK1 with cyclin A; cell-free assay; 0.5 µM): 24.8%
COc1cc2ncnc(Nc3ccc(Oc4ccccc4)c(C)c3C)c2cc1OC  inhibition (CDK1 with cyclin B; enzyme activity; inhibitor; 1 µM): 3%
